From ChEMBL document CHEMBL1153403, “Design, synthesis, and evaluation of novel fluoroquinolone-aminoglycoside hybrid antibiotics” (J Med Chem, 2009)
In brackets after ≈: the same amount, converted by molar mass.

Legend:
Staphylococcus aureus = assay: Antibacterial activity against methicillin-resistant Staphylococcus aureus ATCC 43300 by double-microdilution method; format: functional
Escherichia coli [1] = assay: Antibacterial activity against aminoglycosides-resistant Escherichia coli BL21 harboring pETSACG1 expressing APH(3')-3a enzyme by double-microdilution method; format: functional
Bacillus subtilis = assay: Antibacterial activity against aminoglycosides-susceptible Bacillus subtilis ATCC 6633 by double-microdilution method; format: functional
Escherichia coli [2] = assay: Antibacterial activity against aminoglycosides-resistant Escherichia coli XL1-blue harboring pET9d expressing APH(3')-1a enzyme by double-microdilution method; format: functional
Escherichia coli [3] = assay: Antibacterial activity against Escherichia coli R477-100 by double-microdilution method; format: functional
Escherichia coli [4] = assay: Antibacterial activity against Escherichia coli XL1-blue by double-microdilution method; format: functional
Escherichia coli [5] = assay: Resistance index, MIC for aminoglycosides-resistant Escherichia coli XL1-blue harboring pET9d expressing APH(3')-1a enzyme to MIC for Escherichia coli XL1-blue; format: functional
How it was run: (§1)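 Ratio of MIC on the plasmid-bearing resistant strain to MIC on its background strain (pETSACG1 vs BL21; pET9d or pSF815 vs XL1 blue). MICs by NCCLS double microdilution from starting concentrations of 384 and 1.5 µg/mL, in duplicate, two to four experiments.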

Escherichia coli [6] = assay: Resistance index, MIC for aminoglycosides-resistant Escherichia coli XL1-blue harboring pSF815 expressing AAC(6')-APH(2'') enzyme to MIC for Escherichia coli XL1-blue; format: functional; how it was run: as §1
Escherichia coli [7] = assay: Antibacterial activity against aminoglycosides-resistant Escherichia coli XL1-blue harboring pSF815 expressing AAC(6')-APH(2'') enzyme by double-microdilution method; format: functional
Escherichia coli [8] = assay: Antibacterial activity against Escherichia coli ATCC 25922 by double-microdilution method; format: functional
Escherichia coli [9] = assay: Antibacterial activity against Escherichia coli BL21 by double-microdilution method; format: functional
[10] = Ratio of kcat/km for aminoglycoside 3'-phosphotransferase 3a
Escherichia coli [11] = assay: Resistance index, MIC for aminoglycosides-resistant Escherichia coli BL21 harboring pETSACG1 expressing APH(3')-3a enzyme to MIC for Escherichia coli BL21; format: functional; how it was run: as §1
[12] = Activity at aminoglycoside 3'-phosphotransferase 3a
Escherichia coli [13] = assay: Antibacterial activity against kanamycin-resistant Escherichia coli AG100B expressing aminoglycosides resistant APH(3')-1 enzyme by double-microdilution method; format: functional
Escherichia coli [14] = assay: Antibacterial activity against kanamycin-resistant Escherichia coli AG100A expressing aminoglycosides resistant APH(3')-1 enzyme by double-microdilution method; format: functional
[15] = Inhibition of Escherichia coli DNA gyrase assessed as reduction in relaxed pBR322 DNA supercoiling activity after 1 hr by electrophoresis
How it was run: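 Supercoiling of relaxed pBR322 (12.5 ng/µL) by E. coli DNA gyrase in 35 mM Tris-Cl pH 7.5 with 24 mM KCl, 4 mM MgCl₂, 2 mM DTT, 1.8 mM spermidine, 1 mM ATP, 6.5% glycerol and 0.1 mg/mL BSA. Incubated 37 °C for 1 h, stopped with loading dye plus chloroform/isoamyl alcohol, and resolved on 1% agarose. IC50 is the concentration halving activity versus drug-free control.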

[16] = Inhibition of Escherichia coli topoisomerase 4 assessed as reduction in supercoiled pBR322 DNA relaxation activity after 30 mins by electrophoresis
How it was run: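 E. coli TopoIV relaxation of supercoiled pBR322 in 40 mM HEPES-KOH pH 7.6 with 100 mM potassium glutamate, 10 mM Mg(OAc)₂, 10 mM DTT, 1 mM ATP and 50 µg/mL albumin. Incubated 37 °C for 30 min, stopped with EDTA, loading dye and chloroform/isoamyl alcohol, then run on 1% agarose. Supercoiled DNA percentage was quantified from gel images. IC50 is the 50% reduction versus drug-free control.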

Escherichia coli [17] = assay: Inhibition of protein synthesis in Escherichia coli S30 extracts assessed as luciferase activity after 1 hr by coupled transcription/translation assay; format: functional
How it was run: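 Coupled transcription/translation of the pBESTluc plasmid in E. coli S30 extract with varying compound concentrations, 37 °C for 60 min. Reactions were cooled on ice, diluted in Tris-phosphate pH 7.8 reagent, and luciferase luminescence was read immediately after substrate addition. IC50 came from concentration-response curves fitted to at least two independent experiments.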

[18] = Escherichia coli, 1 h, read-out: IC50

Row | SMILES | MIC (Staphylococcus aureus) [µg/mL] | MIC (Escherichia coli [1]) [µg/mL] | MIC (Bacillus subtilis) [µg/mL] | MIC (Escherichia coli [2]) [µg/mL] | MIC (Escherichia coli [3]) [µg/mL] | MIC (Escherichia coli [4]) [µg/mL] | Ratio (Escherichia coli [5]) | Ratio (Escherichia coli [6]) | MIC (Escherichia coli [7]) [µg/mL] | MIC (Escherichia coli [8]) [µg/mL] | MIC (Escherichia coli [9]) [µg/mL] | Ratio (Escherichia coli [11]) | MIC (Escherichia coli [13]) [µg/mL] | MIC (Escherichia coli [14]) [µg/mL] | IC50 ([15]; read-out: IC50) [nM] | IC50 ([16]; read-out: IC50) [nM] | IC50 (Escherichia coli [17]; [18]) [nM] | also measured
1 | NC[C@@H]1O[C@H](O[C@H]2[C@@H](O)[C@H](O[C@@H]3[C@@H](O)[C@H](N)C[C@H](N)[C@H]3O[C@H]3O[C@H](CN)[C@@H](O)[C@H](O)[C@H]3N)O[C@@H]2C(=O)NCc2cn(CC(O)CN3CCN(c4cc5c(cc4F)c(=O)c(C(=O)O)cn5C4CC4)CC3)nn2)[C@H](N)[C@@H](O)[C@@H]1O (stereo not given in full) | 12 (≈ 10.9 µM) | 0.2 (≈ 0.182 µM) | 3 (≈ 2.74 µM) | 12 (≈ 10.9 µM) | 6 (≈ 5.47 µM) | 6 (≈ 5.47 µM) | 2 | 8 | 48 (≈ 43.8 µM) | 3 (≈ 2.74 µM) | 0.2 (≈ 0.182 µM) | 1 | 12 (≈ 10.9 µM) | 0.75 (≈ 0.684 µM) | – | – | – | kcat/Km [10]: 2.9 ×10⁴ /M/s; Km [12]: 86.8 µM; kcat [12]: 2.5 s⁻¹
2 | NC[C@@H]1O[C@H](O[C@H]2[C@@H](O)[C@H](O[C@@H]3[C@@H](O)[C@H](N)C[C@H](N)[C@H]3O[C@H]3O[C@H](CN)[C@@H](O)[C@H](O)[C@H]3N)O[C@@H]2C(=O)Nc2ccc(-c3cn(CC(O)CN4CCN(c5cc6c(cc5F)c(=O)c(C(=O)O)cn6C5CC5)CC4)nn3)cc2)[C@H](N)[C@@H](O)[C@@H]1O (stereo not given in full) | 24 (≈ 20.7 µM) | – | 6 (≈ 5.18 µM) | – | 6 (≈ 5.18 µM) | – | – | – | – | 3 (≈ 2.59 µM) | – | – | 6 (≈ 5.18 µM) | 0.75 (≈ 0.648 µM) | 73 | 580 | 2200 | –
3 | NC[C@@H]1O[C@H](O[C@H]2[C@@H](O)[C@H](O[C@@H]3[C@@H](O)[C@H](N)C[C@H](N)[C@H]3O[C@H]3O[C@H](CN)[C@@H](O)[C@H](O)[C@H]3N)O[C@@H]2CO)[C@H](N)[C@@H](O)[C@@H]1O [FRAMYCETIN] | 384 (≈ 625 µM) | 48 (≈ 78.1 µM) | 1.5 (≈ 2.44 µM) | 96 (≈ 156 µM) | 24 (≈ 39 µM) | 6 (≈ 9.76 µM) | 16 | >64 | > 384 | 48 (≈ 78.1 µM) | 6 (≈ 9.76 µM) | 8 | 384 (≈ 625 µM) | 96 (≈ 156 µM) | – | – | 10500 | IC50 [15]: Not Active; IC50 [16]: Not Active; kcat/Km [10]: 42 ×10⁴ /M/s; Km [12]: 5.7 µM; kcat [12]: 2.4 s⁻¹
4 | NC[C@@H]1O[C@H](O[C@H]2[C@@H](O)[C@H](O[C@@H]3[C@@H](O)[C@H](N)C[C@H](N)[C@H]3O[C@H]3O[C@H](CN)[C@@H](O)[C@H](O)[C@H]3N)O[C@@H]2C(=O)NCc2cn(Cc3ccc(CN4CCN(c5cc6c(cc5F)c(=O)c(C(=O)O)cn6C5CC5)CC4)cc3)nn2)[C@H](N)[C@@H](O)[C@@H]1O | 3 (≈ 2.63 µM) | 0.4 (≈ 0.35 µM) | 3 (≈ 2.63 µM) | 6 (≈ 5.25 µM) | 6 (≈ 5.25 µM) | 6 (≈ 5.25 µM) | 1 | 1 | 6 (≈ 5.25 µM) | 6 (≈ 5.25 µM) | 0.4 (≈ 0.35 µM) | 1 | 12 (≈ 10.5 µM) | 1.5 (≈ 1.31 µM) | – | – | – | –
5 | O=C(O)c1cn(C2CC2)c2cc(N3CCNCC3)c(F)cc2c1=O [CIPROFLOXACIN] | 0.2 (≈ 0.604 µM) | – | 0.02 (≈ 0.0604 µM) | – | – | – | – | – | – | – | < 0.005 | – | – | < 0.005 | 1300 | 10800 | – | IC50 (Escherichia coli [17]): Not Active
6 | NC[C@@H]1O[C@H](O[C@H]2[C@@H](O)[C@H](O[C@@H]3[C@@H](O)[C@H](N)C[C@H](N)[C@H]3O[C@H]3O[C@H](CN)[C@@H](O)[C@H](O)[C@H]3N)O[C@@H]2C(=O)NCc2cn(Cc3cccc(CN4CCN(c5cc6c(cc5F)c(=O)c(C(=O)O)cn6C5CC5)CC4)c3)nn2)[C@H](N)[C@@H](O)[C@@H]1O | 6 (≈ 5.25 µM) | 0.4 (≈ 0.35 µM) | 3 (≈ 2.63 µM) | 6 (≈ 5.25 µM) | 6 (≈ 5.25 µM) | 6 (≈ 5.25 µM) | 1 | 4 | 24 (≈ 21 µM) | 6 (≈ 5.25 µM) | 0.4 (≈ 0.35 µM) | 1 | 12 (≈ 10.5 µM) | 0.75 (≈ 0.657 µM) | – | – | – | –
7 | NC[C@@H]1O[C@H](O[C@H]2[C@@H](O)[C@H](O[C@@H]3[C@@H](O)[C@H](N)C[C@H](N)[C@H]3O[C@H]3O[C@H](CN)[C@@H](O)[C@H](O)[C@H]3N)O[C@@H]2COCc2cn(CCN3CCN(c4cc5c(cc4F)c(=O)c(C(=O)O)cn5C4CC4)CC3)nn2)[C@H](N)[C@@H](O)[C@@H]1O | 6 (≈ 5.7 µM) | 0.2 (≈ 0.19 µM) | 0.75 (≈ 0.712 µM) | 12 (≈ 11.4 µM) | 3 (≈ 2.85 µM) | 3 (≈ 2.85 µM) | 4 | 4 | 12 (≈ 11.4 µM) | 3 (≈ 2.85 µM) | 0.2 (≈ 0.19 µM) | 1 | 12 (≈ 11.4 µM) | 0.38 (≈ 0.361 µM) | 41 | 7900 | 18100 | –
8 | NC[C@@H]1O[C@H](O[C@H]2[C@@H](O)[C@H](O[C@@H]3[C@@H](O)[C@H](N)C[C@H](N)[C@H]3O[C@H]3O[C@H](CN)[C@@H](O)[C@H](O)[C@H]3N)O[C@@H]2C(=O)Nc2ccc(-c3cn(Cc4ccc(CN5CCN(c6cc7c(cc6F)c(=O)c(C(=O)O)cn7C6CC6)CC5)cc4)nn3)cc2)[C@H](N)[C@@H](O)[C@@H]1O | 3 (≈ 2.49 µM) | 0.4 (≈ 0.332 µM) | 1.5 (≈ 1.25 µM) | 3 (≈ 2.49 µM) | 1.5 (≈ 1.25 µM) | 3 (≈ 2.49 µM) | 1 | 8 | 24 (≈ 19.9 µM) | 3 (≈ 2.49 µM) | 0.4 (≈ 0.332 µM) | 1 | 3 (≈ 2.49 µM) | 0.75 (≈ 0.623 µM) | 85 | 550 | 16700 | –
